INS-1E rescue = protection of INS-1E cells from cytokine death, primary screen, ATP luminescence, single point. 0.1% of 20,000 active. INS-1E cytokine-induced death, 48 h; normalised: neutral wells 0, positive control 100. protection from cytokine-induced ATP loss, % at 10 µM;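 active means mean replicate protection from cytokine-induced ATP loss at least 50% and at least 75% of replicates each reaching 50%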
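Material: INS-1E rat cells; Quantity: 8000 cells/well; Buffer or medium: phenol-red-free RPMI with 5% fetal bovine serum; Probe or stimulus: cytokine cocktail of IFN-γ, TNF-α and IL-1β; Compound dosing: single test concentration per compound, delivered by pin transfer; Incubation: 48 h co-treatment, 10 min post-lysis read; Signal: CellTiter-Glo luminescence.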
T cruzi intra = inhibitors of intracellular Trypanosoma cruzi, primary screen, cell-based, plate reader, single point, set 2; intracellular Trypanosoma cruzi in host cells; activity score (inhibition), % at 5.01 µM; 4.9% of 22,000 active; in the data active means activity score above about 55%;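 further: parasites and compound incubated about four days before reading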
A1 apoptosis 2 = A1 inhibitors via caspase activation, primary screen, cell-based, luminescence, HTS, two replicates; 24,000 tested, under 10 active; caspase activation, % (no concentration beside the values); MEF A1-2A-BIM cells, caspase-Glo luminescence, 3 h; percent of clofoctol response, DMSO zero; in the data active means caspase activation above about 5.9%
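Evaluation: Caspase-3/7 activity from luminescence increase | Assay system: A1-2A-BIM mouse embryonic fibroblasts | Quantity: 2500 MEF cells/well | Medium: RPMI-1640 plus 10% FBS | Detection: Caspase-Glo 3/7 luminescence, 1 h at room temperature | Dosing: 50 nL compound per well, pinned | Timing: Cells settled overnight, compound exposure 3 h at 37 °C, 5% CO2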
Numbers stand for hits; - = inactive; . = no result given. Many of the other results were omitted from the sample, so hits are more common in it than they were.

SMILES	INS-1E rescue	T cruzi intra	A1 apoptosis 2
C[C@H](CO)N1C[C@H](C)[C@H](CN(C)Cc2ccc(C(=O)Nc3ccccc3N)cc2)Oc2c(NS(=O)(=O)c3ccc(Cl)cc3)cccc2C1=O	-	-	-
C[C@@H]1CCCCO[C@@H](CN(C)S(=O)(=O)c2ccc(Cl)cc2)[C@@H](C)CN([C@H](C)CO)C(=O)c2cc(NS(=O)(=O)c3ccc(Cl)cc3)ccc2O1	-	58.8	-
C[C@@H]1CCCCO[C@H](CN(C)Cc2ccc(Cl)c(Cl)c2)[C@@H](C)CN([C@@H](C)CO)C(=O)c2cc(NC(=O)c3ccccc3)ccc2O1	.	.	-
O=C1C2(CO)C=C(Br)[C@H](C[C@@H]2c2ccccc2)[C@@]12CO2	.	.	-
C[C@@H]1CCCCO[C@@H](CN(C)Cc2ccc(C(F)(F)F)cc2)[C@@H](C)CN([C@@H](C)CO)C(=O)c2cc(NC(=O)Nc3ccc4c(c3)OCO4)ccc2O1	.	.	-
C[C@@H]1CCCCO[C@@H](CN(C)Cc2ccc(C(F)(F)F)cc2)[C@H](C)CN([C@@H](C)CO)C(=O)c2cc(NC(=O)Cc3ccccc3)ccc2O1	.	.	-
C[C@@H]1CN([C@H](C)CO)C(=O)c2cc(NC(=O)Nc3ccc(C(F)(F)F)cc3)ccc2O[C@@H](C)CCCCO[C@H]1CN(C)Cc1ccc(C(F)(F)F)cc1	.	.	-
C[C@@H]1CN([C@@H](C)CO)C(=O)Cc2cc(NS(=O)(=O)c3ccc(Cl)cc3)ccc2O[C@@H]1CN(C)S(=O)(=O)c1ccc(Cl)cc1	-	67	.
C[C@@H]1CCCCO[C@H](CN(C)C(=O)Nc2ccc3c(c2)OCO3)[C@@H](C)CN([C@H](C)CO)C(=O)c2cc(NC(=O)NC3CCCCC3)ccc2O1	-	-	.
O=C(N/N=C/c1ccccc1Br)c1ccccc1O	-	-	-
COc1ccc(CN(C)C[C@@H]2OCCCC[C@@H](C)Oc3ccc(NC(=O)CCCCCC(=O)Nc4ccccc4N)cc3C(=O)N([C@H](C)CO)C[C@@H]2C)cc1	-	-	-
COc1ccc(CN2C(C)Cc3cc(OC)c(OC)cc3C2C)cc1 (stereo unspecified)	.	.	-
C[C@@H]1CCCCO[C@H](CN(C)Cc2ccc(C(=O)Nc3ccccc3N)cc2)[C@@H](C)CN([C@H](C)CO)C(=O)c2cc(NS(=O)(=O)c3ccc(Cl)cc3)ccc2O1	-	78	.
C[C@H]1CN([C@@H](C)CO)C(=O)c2cc(NC(=O)CCC(F)(F)F)ccc2O[C@H]1CN(C)S(=O)(=O)c1cccs1	-	-	.
Cc1ccccc1/C=N/NC(=O)c1ccccc1O	-	-	-
C[C@@H]1CN([C@@H](C)CO)C(=O)c2cccc(NS(=O)(=O)c3cccs3)c2O[C@@H]1CN(C)Cc1ccc(C(=O)O)cc1	-	-	-
Cc1noc(C)c1S(=O)(=O)N(C)C[C@H]1Oc2ccc(NC(=O)Nc3ccc4c(c3)OCO4)cc2CC(=O)N([C@H](C)CO)C[C@H]1C	-	-	.
Cc1ccc(S(=O)(=O)Nc2ccc3c(c2)CC(=O)N([C@H](C)CO)C[C@H](C)[C@@H](CN(C)Cc2ccc(-c4ccccc4)cc2)O3)cc1	.	.	-
COC(=O)CCCCCCC(=O)N/N=C/C=C/c1ccccc1	-	-	.
Cc1noc(C)c1S(=O)(=O)N(C)C[C@@H]1OCCCC[C@H](C)Oc2ccc(NC(=O)Nc3ccc(C(F)(F)F)cc3)cc2C(=O)N([C@H](C)CO)C[C@H]1C	.	.	-
C[C@@H]1CCCCO[C@H](CN(C)C(=O)Nc2cccc3ccccc23)[C@@H](C)CN([C@H](C)CO)C(=O)c2cc(NS(=O)(=O)c3ccc(Cl)cc3)ccc2O1	-	66	-
C[C@H]1CN([C@@H](C)CO)C(=O)c2cc(NC(=O)Nc3cccc4ccccc34)ccc2O[C@H]1CN(C)S(=O)(=O)c1ccc(F)cc1	-	65	.
C[C@H]1CN([C@@H](C)CO)C(=O)c2cccc(NC(=O)c3ccc(-c4nccs4)cc3)c2O[C@H]1CN(C)C(=O)Nc1ccc(C(F)(F)F)cc1	-	-	.
C[C@@H]1CN([C@@H](C)CO)C(=O)Cc2cc(NC(=O)Cc3ccccc3)ccc2O[C@@H]1CN(C)Cc1ccc(C(=O)Nc2ccccc2N)cc1	-	77	-
O=C(CCCCCC(=O)N/N=C/C=C/c1ccccc1)NO	.	.	-
SMILES	INS-1E rescue	T cruzi intra	A1 apoptosis 2
COC(=O)c1ccc(/C=N/NC(=O)c2ccc(C(=O)NO)cc2)cc1	.	.	-
O=C(CCCCCC(=O)Nc1ccccc1O)N/N=C/c1cc(Br)c(O)c(Br)c1	-	-	.
C[C@@H]1CCCCO[C@H](CN(C)Cc2ccc(C(=O)Nc3ccccc3N)cc2)[C@@H](C)CN([C@H](C)CO)C(=O)c2cc(NS(=O)(=O)c3ccccc3)ccc2O1	.	.	-
C[C@@H]1CN([C@H](C)CO)C(=O)c2cccc(NC(=O)c3ccc(-c4nccs4)cc3)c2O[C@H]1CN(C)C(=O)Nc1ccc(C(F)(F)F)cc1	-	76.9	.
C[C@@H]1CCCCO[C@@H](CN(C)CC2CCCCC2)[C@@H](C)CN([C@H](C)CO)C(=O)c2cc(NS(=O)(=O)c3ccc(Cl)cc3)ccc2O1	-	62.5	-
C[C@H](CO)N1C[C@H](C)[C@H](CN(C)Cc2ccc(C(=O)Nc3ccccc3N)cc2)Oc2c(NC(=O)c3nc4ccccc4s3)cccc2C1=O	.	.	-
COc1ccc(NC(=O)Nc2ccc3c(c2)C(=O)N([C@H](C)CO)C[C@H](C)[C@@H](CN(C)Cc2ccc(C(F)(F)F)cc2)OCCCC[C@@H](C)O3)cc1	-	63	-
C[C@@H]1CN([C@@H](C)CO)C(=O)Cc2cc(NS(=O)(=O)c3ccccc3)ccc2O[C@@H]1CN(C)S(=O)(=O)c1ccc(Cl)cc1	-	67	-
C/C=C/[C@H](CC(=O)N(CCO)Cc1ccccc1)[Si](C)(C)c1ccc(OC)cc1	.	.	-
C[C@@H]1CCCCO[C@@H](CN(C)C(=O)C2CCCCC2)[C@@H](C)CN([C@H](C)CO)C(=O)c2cc(NC(=O)Nc3ccc(C(F)(F)F)cc3)ccc2O1	-	77	.
C[C@@H]1CCCCO[C@H](CN(C)C(=O)Nc2ccc(F)cc2)[C@@H](C)CN([C@H](C)CO)C(=O)c2cc(NC(=O)Nc3ccc(C(F)(F)F)cc3)ccc2O1	-	62	.
C[C@@H]1CN([C@@H](C)CO)C(=O)c2cc(N(C)C)ccc2O[C@H]1CN(C)Cc1ccc(C(=O)Nc2ccccc2N)cc1	-	-	.
C[C@H]1CN([C@@H](C)CO)C(=O)Cc2cc(NS(=O)(=O)c3cccs3)ccc2O[C@@H]1CN(C)Cc1ccc(-c2ccccc2)cc1	-	56	-
COc1cc2c(cc1O)C(c1cccs1)N(Cc1cccc(OC(F)(F)F)c1)CC2 (stereo unspecified)	.	.	-
C[C@@H]1CCCCO[C@@H](CN(C)Cc2ccc(Cl)c(Cl)c2)[C@H](C)CN([C@@H](C)CO)C(=O)c2cc(NC(=O)Nc3ccccc3)ccc2O1	.	.	-
C[C@@H]1CN([C@@H](C)CO)C(=O)Cc2cc(NS(=O)(=O)c3ccccc3)ccc2O[C@@H]1CN(C)Cc1ccc(-c2ccccc2)cc1	-	58	.
O=C(CCCCCCC(=O)Nc1ccccc1O)N/N=C/[C@H](O)[C@@H](O)[C@H](O)[C@H](O)CO	-	-	-
C[C@@H]1CN([C@H](C)CO)C(=O)c2cccc(NS(=O)(=O)c3ccccc3)c2O[C@H]1CN(C)Cc1ccc(C(=O)Nc2ccccc2N)cc1	-	-	.
NC(=O)[C@@H]1[C@H]2C(=O)O[C@H](c3ccccc3)[C@H](c3ccccc3)N2[C@H](c2ccccc2OCCO)[C@@]12C(=O)Nc1ccc(C#CC3=CCCCC3)cc12	.	.	-
C[C@@H]1CCCCO[C@H](CN(C)Cc2ccc3c(c2)OCO3)[C@@H](C)CN([C@H](C)CO)C(=O)c2cc(NC(=O)Nc3ccc(C(F)(F)F)cc3)ccc2O1	-	78.4	-
C/C=C(C)\C=N\NC(=O)CCCCCCC(=O)Nc1ccccc1O	-	-	-
COc1ccc(C#Cc2ccc3c(c2)[C@]2(C(=O)N3)[C@H](C(=O)NC[C@H](O)c3ccccc3)[C@H]3C(=O)O[C@H](c4ccccc4)[C@H](c4ccccc4)N3[C@@H]2c2ccc(OCCO)cc2)cc1	.	.	-

Assay outcomes as filed in PubChem BioAssay.
